Assay results reported in ChEMBL document CHEMBL1127799, “Derivatives of a novel cyclopeptolide. 1. Synthesis, antifungal activity, and structure-activity relationships” (1994).
In brackets after ≈: the same amount, converted by molar mass.

What was measured:
Type in all cases: functional
Pichia kudriavzevii [1] = test: Tested for minimum subinhibitory concentration against Candida krusei 132 (C.k) at pH 6.5.
Method in brief: (§1)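 Malt extract broth microdilution, initial pH 6.5, inoculum 1×10^3 CFU per 0.2 mL well. Compound diluted from 0.08% stock (5% DMSO/0.2% Tween 80) to final 0.05–100 μg/mL. Macroscopic reading after 48 h, 30 °C. MSIC = lowest concentration giving visible growth inhibition in at least two of three triplicates. Vehicle-only negative controls.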

Candida albicans [2] = test: Tested for minimum subinhibitory concentration against Candida albicans 90 (Candida albicans) at pH 6.5.; method in brief: as §1
Candida albicans [3] = test: Tested for minimum subinhibitory concentration against Candida albicans 88 (Candida albicans) at pH 4.5.
Method in brief: (§2)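 Malt extract broth microdilution at initial pH 4.5, 1×10^3 CFU/0.2 mL well, final compound 0.05–100 μg/mL diluted from DMSO/Tween 80 stocks. Incubation was 48 h at 30 °C with macroscopic reading. MSIC was the lowest concentration causing visible growth inhibition in at least two of three triplicates.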

Mus musculus [4] = test: Tested for efficacy of compound in experimental vaginal candidosis (mouse) after intraperitoneal treatment at dosage of 4 x50 mg kg e-1
Method in brief: (§3)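 Female NMRI mice (18–20 g; 10 per group) were hormonally conditioned and infected intravaginally with 3.5×10^4 CFU C. albicans no. 124 in 50 μL Sabouraud's glucose broth. Four doses were given by gavage or ip, at 2 h before and 2, 18 and 24 h after infection. One day after the last dose, vaginal swabs were plated on Sabouraud agar with streptomycin (0.1 mg/mL) for 48 h at 37 °C. Failed reisolation counted as cure.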

Candida albicans [5] = test: Tested for minimum inhibitory concentration against Candida albicans 9 (Candida albicans) at pH 6.5.
Method in brief: (§4)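 Broth microdilution in malt extract broth, initial pH 6.5, 1×10^3 CFU per 0.2 mL well, from liquid-nitrogen-stored Sabouraud cultures. Compound from 0.08% stock in 5% DMSO/0.2% Tween 80, final 0.05–100 μg/mL. Visual reading after 48 h at 30 °C. MIC = lowest concentration with no detectable growth. Vehicle-only negative controls.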

Candida albicans [6] = test: Tested for minimum subinhibitory concentration against Candida albicans 88 (Candida albicans) at pH 6.5.; method in brief: as §1
Mus musculus [7] = test: Tested for efficacy of compound in experimental systemic candidosis (mouse) after intraperitoneal treatment at dosage of 8 *100 mg kg e-1
Method in brief: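 Mice (female NMRI, 18–20 g; 10 per group) infected by tail-vein injection of 10⁶ CFU C. albicans no. 124. Compound was given intraperitoneally twice daily on 4 consecutive days, starting 2 h before inoculation. Efficacy was scored as survival rate up to day 9 after infection.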

Rattus norvegicus [8] = test: Tested for efficacy of compound in experimental vaginal candidosis (rat) after intraperitoneal treatment at dosage of 2x 100 mg kg e-1
Method in brief: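 Female Wistar rats (~150 g; 10 per group) were hormonally conditioned and infected intravaginally with 3.5×10^4 CFU C. albicans no. 124 in 50 μL broth. Intraperitoneal dosing was given twice, 2 h before and 18 h after infection. Swabs taken one day after the last dose were plated on streptomycin Sabouraud agar (48 h, 37 °C). Cure meant failed reisolation.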

Candida tropicalis [9] = test: Tested for minimum inhibitory concentration against Candida tropicalis 43 (C.t) at pH 6.5.; method in brief: as §4
[10] = system: Meyerozyma guilliermondii; test: Tested for minimum subinhibitory concentration against Candida guilliermondii 80 (C.g) at pH 6.5.; method in brief: as §1
Candida albicans [11] = test: Tested for minimum inhibitory concentration against Candida albicans 9 (Candida albicans) at pH 4.5.
Method in brief: (§5)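 Broth microdilution in malt extract broth, initial pH 4.5 or 6.5, with 1×10^3 CFU per 0.2 mL well of thawed stored cultures. Compound stocks were made in 5% DMSO/0.2% Tween 80 and diluted to final 0.05–100 μg/mL. Plates were incubated 48 h at 30 °C and read macroscopically. MIC was the lowest concentration with no detectable growth. Vehicle-only wells served as controls.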

Mus musculus [12] = test: Tested for efficacy of compound in experimental vaginal candidosis (mouse) after intraperitoneal treatment at dosage of 4 x100 mg kg e-1; method in brief: as §3
Candida albicans [13] = test: Tested for minimum inhibitory concentration against Candida albicans 26 (Candida albicans) at pH 4.5.; method in brief: as §5
Candida albicans [14] = test: Tested for minimum inhibitory concentration against Candida albicans 3 (Candida albicans) at pH 6.5.; method in brief: as §4
Candida albicans [15] = test: Tested for minimum inhibitory concentration against Candida albicans 124 (Candida albicans) at pH 4.5.; method in brief: as §5
Candida albicans [16] = test: Tested for minimum inhibitory concentration against Candida albicans 124 (Candida albicans) at pH of 6.5.; method in brief: as §5
Candida albicans [17] = test: Tested for minimum inhibitory concentration against Candida albicans 124 (Candida albicans) at pH of 4.5.; method in brief: as §5
Candida tropicalis [18] = test: Tested for minimum inhibitory concentration against Candida tropicalis (C.t) at pH 4.5.; method in brief: as §5
Pichia kudriavzevii [19] = test: Tested for minimum subinhibitory concentration against Candida krusei 132 (C.k) at pH 4.5.; method in brief: as §2
Pichia kudriavzevii [20] = test: Tested for minimum inhibitory concentration against Candida krusei 132 (C.k) at pH of 4.5.; method in brief: as §5
Pichia kudriavzevii [21] = test: Tested for minimum inhibitory concentration against Candida krusei 132 (C.k) at pH of 6.5.; method in brief: as §5
Pichia kudriavzevii [22] = test: Tested for minimum inhibitory concentration against Candida krusei 132 (C.k) at pH 6.5.; method in brief: as §4
Mus musculus [23] = organism: Mus musculus; test: Tested for efficacy of compound in experimental vaginal candidosis (mouse) after oral treatment at dosage of 4 x150 mg kg e-1
Method in brief: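 Vaginal candidiasis in hormonally conditioned female NMRI mice (18–20 g), 10 per group, inoculated intravaginally with 50 μL Sabouraud's glucose broth containing 3.5×10^4 CFU C. albicans no. 124. Dosed four times per gavage, 2 h before and 2, 18 and 24 h after infection. Vaginal swabs plated on Sabouraud's glucose agar with streptomycin (0.1 mg/mL), 48 h at 37 °C. Cure = failed reisolation.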

Rattus norvegicus [24] = organism: Rattus norvegicus; test: Tested for efficacy of compound in experimental vaginal candidosis (rat) after tropical treatment at dosage of 9x 0.1% drug concentration
Method in brief: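 Female Wistar rats (~150 g, hormonally conditioned, 10 per group) infected intravaginally with 3.5×10^4 CFU C. albicans no. 124 in 50 μL broth. Intravaginal gel, 0.2 mL, from 2 h post-inoculation, twice daily for 4 days (nine applications). Swabs plated one day after last treatment on Sabouraud's glucose agar with streptomycin, 48 h at 37 °C. Cure = no reisolation.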

Rattus norvegicus [25] = organism: Rattus norvegicus; test: Tested for efficacy of compound in experimental vaginal candidosis (rat) after oral treatment at dosage of 2x 150 mg kg e-1
Method in brief: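 Hormonally conditioned female Wistar rats (~150 g), 10 per group, given intravaginal C. albicans no. 124, 3.5×10^4 CFU in 50 μL Sabouraud's glucose broth. Oral dosing twice, 2 h before and 18 h after infection. Vaginal swabs plated on Sabouraud's glucose agar with streptomycin (0.1 mg/mL), 48 h at 37 °C. Cured when C. albicans not reisolated.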

[26] = system: Meyerozyma guilliermondii; test: Tested for minimum subinhibitory concentration against Candida guilliermondii 80 (C.g) at pH 4.5.; method in brief: as §2
Candida albicans [27] = test: Tested for minimum subinhibitory concentration against Candida albicans 4 (Candida albicans) at pH 4.5.; method in brief: as §2
Candida albicans [28] = test: Tested for minimum subinhibitory concentration against Candida albicans 124 (Candida albicans) at pH 4.5.; method in brief: as §2

Compound: CC[C@@H](C)[C@H]1C(=O)NCC(=O)N(C)[C@@H](C(C)C)C(=O)N[C@@H](Cc2ccc(OC)cc2)C(=O)O[C@H](C)C(=O)N2CCCC[C@H]2C(=O)N(C)[C@@H](C(C)C)C(=O)N[C@@H](C(C)C)C(=O)N(C)[C@@H](CC(=O)O)C(=O)N(C)[C@@H]([C@@H](C)CC)C(=O)N1C
- MSIC (Pichia kudriavzevii [1]): 3.12 µg/mL
- MSIC (Candida albicans [2]): 3.12 µg/mL
- MSIC (Candida albicans [3]): 0.78 µg/mL
- Efficacy (Mus musculus [4]): 7%
- MIC (Candida albicans [5]): > 100 µg/mL
- MSIC (Candida albicans [6]): 3.12 µg/mL
- Efficacy (Mus musculus [7]): 100%
- Efficacy (Rattus norvegicus [8]): 76%
- MIC (Candida tropicalis [9]): 100 µg/mL (≈ 88.8 µM)
- MSIC [10]: 12.5 µg/mL
- MIC (Candida albicans [11]): 12.5 µg/mL (≈ 11.1 µM)
- Efficacy (Mus musculus [12]): 14%
- MIC (Candida albicans [13]): 6.25 µg/mL (≈ 5.55 µM)
- MIC (Candida albicans [14]): > 100 µg/mL
- MIC (Candida albicans [15]): 1.56 µg/mL (≈ 1.38 µM)
- MIC (Candida albicans [16]): 50 µg/mL (≈ 44.4 µM)
- MIC (Candida albicans [17]): 1.56 µg/mL (≈ 1.38 µM)
- MIC (Candida tropicalis [18]): 1.56 µg/mL (≈ 1.38 µM)
- MSIC (Pichia kudriavzevii [19]): 1.56 µg/mL
- MIC (Pichia kudriavzevii [20]): > 100 µg/mL
- MIC (Pichia kudriavzevii [21]): > 100 µg/mL
- MIC (Pichia kudriavzevii [22]): > 100 µg/mL
- Efficacy (Mus musculus [23]): 31%
- Efficacy (Rattus norvegicus [24]): 78%
- Efficacy (Rattus norvegicus [25]): 0%
- MSIC [26]: 0.8 µg/mL
- MSIC (Candida albicans [27]): 0.78 µg/mL
- MSIC (Candida albicans [28]): 0.4 µg/mL
